This note sets out measurements from ChEMBL document CHEMBL1151196, “Chemical constituents from the mangrove plant, Aegiceras corniculatum” (J Nat Prod, 2004).

Common to all, as to type: functional, cell-based
One experiment has as its system HL-60. The experiment in a line: Cytotoxicity against human HL60 cells after 48 hrs by MTT assay. The conditions noted are these: HL-60, 48 h. In a few lines: (§1)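 Cells kept in RPMI-1640 with 10% FBS, penicillin and streptomycin, at 37 °C under 5% CO2. Seeded at 2000/mL and grown 24 h, then given serial dilutions (100 to 1 μg/mL; DMSO stock diluted in medium). Vehicle control was 0.1% DMSO. After 48 h, MTT added for 4 h. Formazan dissolved in acid-isopropanol and read at 570 nm. Run in triplicate.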

Another experiment deals with Bel-7402. The experiment in a line: Cytotoxicity against human Bel7402 cells after 48 hrs by MTT assay. The conditions noted are these: Bel-7402, 48 h. An outline of the steps: as §1
The test system of another experiment is HeLa. The experiment in a line: Cytotoxicity against human HeLa cells after 48 hrs by MTT assay. In a few lines:
as §1

A further experiment has as its system U-937. The experiment can be described thus: Cytotoxicity against human U937 cells after 48 hrs by MTT assay. To be noted: U-937, 48 h. An outline of the steps:
as §1

Values after ≈ are worked out from the molar mass of the structure shown. A value given as a limit tells only on which side of the number the result lay.

As for `CCCCCCCCCCCC1=C(O)/C(=C2\C(=O)Oc3c2cc(OC)c(O)c3CCCCCCCCCCC)OC1=O`, the IC50 in the experiment with HL-60, with Bel-7402, with HeLa and in the experiment with U-937 was greater than 100 µg/mL throughout.
Consider `CCCCCCCCCCCC1=C(O)C(=O)c2c(CCCCCCCCCCC)cc(O)cc2C1=O`, for which the IC50 in the experiment with HL-60, in the experiment with Bel-7402, in the experiment with HeLa and in the experiment with U-937 was greater than 100 µg/mL throughout.
For the compound `CCCCCCCCCc1cc(O)cc(O)c1OC`, the IC50 in the experiment with HL-60, with Bel-7402, with HeLa and in the experiment with U-937 was greater than 100 µg/mL throughout.
For the compound `CCCCCCCCCCCC1=C(O)C(=O)C=C(OCC)C1=O`, the IC50 in the experiment on HL-60 stood at 2.5 µg/mL (≈ 7.75 µM); in the experiment with Bel-7402 it was 2.7 µg/mL (≈ 8.37 µM); in the experiment with HeLa it was 3.9 µg/mL (≈ 12.1 µM); in the experiment with U-937, 1.3 µg/mL (≈ 4.03 µM).
For `CCCCCCCCCCCC1=C(OC(C)=O)C(=O)C=C(OC)C1=O`, in that order: greater than 100 µg/mL, greater than 100 µg/mL, greater than 100 µg/mL and greater than 100 µg/mL.
For `CCCCCCCCCCCC1=CC(=O)C=C(OC)C1=O`, the IC50 with HL-60, with Bel-7402, with HeLa and in the experiment on U-937 was greater than 100 µg/mL each time.
As for `CCCCCCCCCCCC1=C(O)C(=O)c2c(oc3c(CCCCCCCCCCC)c(O)c(OC)cc23)C1=O`, the IC50 with HL-60, in the experiment on Bel-7402, in the experiment with HeLa and in the experiment on U-937 was greater than 100 µg/mL each time.
Take `CCCCCCCCCCCC1=C(O)C(=O)c2c(oc3cc(OC)c(O)c(CCCCCCCCCCC)c23)C1=O`: the concentration for half-maximal inhibition (IC50) with HL-60, in the experiment with Bel-7402, in the experiment with HeLa and in the experiment with U-937 was greater than 100 µg/mL throughout.
Turning to `CCCCCCCCCCCC1=C(O)C(=O)C=C(OC)C1=O` [5-O-METHYLEMBELIN], the IC50 was found to be 3 µg/mL (≈ 9.73 µM) in the experiment on HL-60, 3.6 µg/mL (≈ 11.7 µM) in the experiment with Bel-7402, 9 µg/mL (≈ 29.2 µM) in the experiment on HeLa and 1.5 µg/mL (≈ 4.86 µM) in the experiment with U-937.
Turning to `COc1cc2c(c(OC)c1OC)-c1ccc(OC)c(=O)cc1[C@@H](NC(C)=O)CC2` [COLCHICINE], the figures for the IC50 with Bel-7402 and with U-937 were 0.4 µg/mL (≈ 1 µM) and 0.1 µg/mL (≈ 0.25 µM), respectively.
